# Assay outcomes from PubChem.
# TMEM16A inh – mouse TMEM16A channel inhibition, primary screen. actives 1.2% (n = 310,000). Q8BHY3. HEK293 TMEM16A/YFP iodide influx fluorescence, ionomycin. normalized B-score (activity score, 25-100; higher = stronger inhibition) at 10 µM;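 active = ratio plate-corrected score three or more library SD toward inhibition, starting fluorescence score within five deviations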;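 note: score derived from kinetic fluorescence span divided by baseline fluorescence per well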
# DNA FID counter – fluorescent intercalator displacement, NS3 helicase counter-screen. DNA fluorescent intercalator displacement, fluorescence. inhibition, % at 7.9 µM. actives 0.17% (n = 290,000). AID 1845; in the data active = inhibition above about 37%;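 note: 0% = vehicle and 100% = reference compound; higher means more ethidium bromide displaced from hairpin DNA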
# TMEM16A act – activates or potentiates the mouse TMEM16A chloride channel. Q8BHY3. HEK293 TMEM16A/YFP-H148Q/I152L, iodide quench fluorescence; hits give low values. B-score at 10 µM. actives 0.3% (n = 340,000);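 active = fluorescence-ratio B-score plate-corrected deviation score at least 3 library SD below zero, with starting fluorescence score within 5 deviations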;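 note: channel opened by trigger with iodide after compound preincubation; score built on the fluorescence ratio of max minus min over baseline; more negative score means more quench and so TMEM16A activation or potentiation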
# SR-BI HDL uptake – blocks mouse SR-BI lipid uptake from DiI-HDL; Q61009; ldlA[mSR-BI] CHO cells, DiI-HDL uptake fluorescence, 3 h; inhibition, % at 12.5 µM; actives 0.96% (n = 320,000);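 active = mean replicate inhibition of at least 70% and a set share of replicates each scoring 70 or more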;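 note: 0% = median of neutral control wells and 100% = median of positive control wells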
# SR-BI uptake up – enhances SR-BI lipid uptake from DiI-HDL | actives 0.096% (n = 320,000) | activation, % at 12.5 µM | CHO ldlA[mSR-BI] cells, DiI-HDL uptake fluorescence, 3 h; 100 = double the neutral-control signal;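 active = mean replicate activation of at least 60% and every replicate at or above 60%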;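 note: 0% = median plate neutral-control signal and 100% = twice that signal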
#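 System: CHO ldlA[mSR-BI] cells / Medium: HEPES-buffered (25 mM, pH 7.4) F12 plus 0.5% BSA / Probe or stimulus: labelled HDL, 10 µg/mL / Doses: single compound concentration, delivered by pin transfer / Schedule: 3 h, 37 °C / Measured by: DiI fluorescence, bottom read / Measure: cell-associated DiI fluorescence as measure of HDL uptake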
# Kir21 block – blocks the mouse Kir2.1 inward-rectifier potassium channel; P35561; HEK293-Kir2.1, FluxOR thallium flux fluorescence; hits give low values; B-score at 10 µM; actives 0.85% (n = 310,000);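 active = fluorescence ratio B-score at or below minus 3 SD of library scores, with starting-brightness B-score within 2 SD, cut at about -4.2 in these data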;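 note: channel flux triggered by added potassium and thallium sulfate stimulus; B-score of peak minus minimum fluorescence over baseline after thallium stimulus; more negative B-score means stronger Kir2.1 block with less thallium influx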
# Target sequence (P35561 whole entry, looked up): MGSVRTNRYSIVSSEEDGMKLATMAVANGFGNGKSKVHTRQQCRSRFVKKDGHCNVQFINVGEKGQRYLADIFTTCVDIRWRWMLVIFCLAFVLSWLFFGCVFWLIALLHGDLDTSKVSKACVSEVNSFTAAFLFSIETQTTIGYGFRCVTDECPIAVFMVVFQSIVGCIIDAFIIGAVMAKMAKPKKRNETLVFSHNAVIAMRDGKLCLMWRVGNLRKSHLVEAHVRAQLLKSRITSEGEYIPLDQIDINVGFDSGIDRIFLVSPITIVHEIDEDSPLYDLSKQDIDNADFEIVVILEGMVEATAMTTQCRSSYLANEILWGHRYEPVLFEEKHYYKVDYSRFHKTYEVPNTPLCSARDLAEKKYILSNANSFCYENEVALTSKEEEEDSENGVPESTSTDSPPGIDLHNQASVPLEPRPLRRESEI
# TMEM16A reconf – TMEM16A (mouse) chloride channel inhibition, re-confirmation | actives 39% (n = 2,300) | inhibition, % at 10 µM | HEK293 TMEM16A/YFP-H148Q, iodide quench fluorescence; ionomycin added to raise cell calcium | shares compounds with TMEM16A inh;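 active = mean duplicate percent inhibition, scaled so buffer wells are 0 and the reference blocker 100, over three buffer SD above buffer mean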
# TMEM16A Ca cntr – alters calcium mobilization in TMEM16A HEK293 cells, counter-screen; AID 652231; shares compounds with TMEM16A inh; TMEM16A/YFP HEK293, Fluo4 calcium mobilization; actives 2% (n = 2,300); calcium response (% of ionomycin), % at 10 µM;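 active = duplicate-averaged calcium signal over 20% of the ionomycin maximum, relative to buffer baseline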;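 note: each well's signal is peak minus trough fluorescence divided by its pre-addition baseline; 0% = buffer wells and 100% = ionomycin wells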
# Parental YFP cnt – counter-screen for TMEM16A inhibitors: effect in parental YFP-HEK293 cells; AID 652233; shares compounds with TMEM16A inh; iodide YFP quench, ionomycin; 2,300 tested, under 10 active; YFP ratio F(max-min)/F0 at 10 µM;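 active = yellow fluorescent protein signal ratio exceeding the buffer control mean by over 5 SD of those controls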;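 note: ratio is mean of duplicate wells from kinetic YFP trace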
# ClC-1 inh – selectivity of TMEM16A inhibitors: inhibition of rat ClC-1 chloride channel | AID 652236 | 2,300 tested, under 10 active | ratio percent, % at 10 µM | CHO ClC-1-YFP, iodide influx fluorescence quench; iodide control reads 0, buffer control 100 | shares compounds with TMEM16A inh;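 active = duplicate-mean ratio percent above the mean of iodide-only control wells, which defines zero, plus 5 of their SD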;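 note: higher percent means stronger block of ClC-1 iodide influx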
# * = called active by the depositor; i = inactive; / = no result given. Compounds with a hit are over-represented: about 3% of the library has one in this group of screens.
SMILES,TMEM16A inh,DNA FID counter,TMEM16A act,SR-BI HDL uptake,SR-BI uptake up,Kir21 block,TMEM16A reconf,TMEM16A Ca cntr,Parental YFP cnt,ClC-1 inh
CCCCOCCCNc1ncnc2c1[nH]c1ccccc12,100*,-2,i,-6,6,-9.6*,56%*,i,-0.8,-29
O=c1[nH]c(=O)n(C2OC(CO)C(O)C2O)cc1N1CCOCC1 (stereo unspecified),/,/,i,-8,8,/,/,/,/,/
Cc1nc(C)c(-c2csc(Nc3cccc(O)c3)n2)s1,100*,-7,i,40,-40,-0.73,38%*,i,-0.81,-8
CC(C)Cc1nc(N2CCN(C(=O)c3ccco3)CC2)c(C#N)c2c1CCCC2,25*,-42,i,40,-40,0.4,i,i,-1.3,-10
O=C(COC(=O)c1ccccc1)Nc1cc(S(=O)(=O)N2CCCCCC2)ccc1Cl,/,/,i,-6,6,/,/,/,/,/
COc1cc(C(=O)NCCOc2ccccc2)c(Br)c(OC)c1OC,25*,-12,i,-4,4,0.13,i,i,-0.9,-10
Cc1cc(Br)ccc1OCC(=O)NNC(=O)c1ccc(NC(=O)C2CC2)cc1,i,-9,i,47,-47,-1,/,/,/,/
CCOc1ccc(NC(=O)CCSc2nc3c(c(CC)c2C#N)C(=O)CC(C)(C)C3)cc1,i,-5,i,0,0,-2.2,/,/,/,/
CN(Cc1ccc(F)cc1)C(=O)c1cc(S(=O)(=O)N2CCCCC2)ccc1N1CCOCC1,/,/,i,-20,20,/,/,/,/,/
COc1ccc2[nH]cc(/C=C/c3cc[n+](C)cc3)c2c1,i,3,i,-22,22,-0.59,/,/,/,/
CCC(C)NC(=O)C1CCC(CNS(=O)(=O)c2ccc3c(c2)N(C(C)=O)CCO3)CC1 (stereo unspecified),i,-41,i,1,-1,-0.74,/,/,/,/
NS(=O)(=O)c1ccc(Nc2nc(-c3cccc([N+](=O)[O-])c3)cs2)cc1,i,18,i,64,-64,-0.01,/,/,/,/
CCOc1ccc(/C=C2\CCCc3c2nc2ccccc2c3C(=O)O)cc1OC,i,-25,i,-26,26,-17,/,/,/,/
O=C(c1ccco1)N1CCN(C(=O)C2CCN(S(=O)(=O)c3cccc4nsnc34)CC2)CC1,100*,-9,i,-2,2,-1.4,i,i,-1.1,-12
CNC(=S)N(Cc1ccc(OC)cc1)C1CC(=O)N(c2ccc(Cl)cc2)C1=O (stereo unspecified),i,-4,i,-27,27,-1,28%*,i,-0.96,-4
O=C(Nc1ccc(S(=O)(=O)N2CCCC2)cc1)c1ccc(OCC2CCCO2)cc1 (stereo unspecified),25*,-25,i,19,-19,0.35,20%*,i,-0.98,-8
NC(=O)C1CCN(CC(O)COc2ccc(-c3ccccc3)cc2)CC1 (stereo unspecified),i,14,i,/,/,-0.52,/,/,/,/
CCCC/C(O)=C1\C(=O)CC(C)(C)CC1=Nc1ccccc1OC,25*,-34,i,18,-18,-1.7,i,i,-1.1,-4
